Reference: ChEMBL document CHEMBL4334468, “Exploring Mitochondria-Mediated Intrinsic Apoptosis by New Phytochemical Entities: An Explicit Observation of Cytochrome c Dynamics on Lung and Melanoma Cancer Cells” (J Med Chem, 2019)
Active and inactive are the calls of the source. The calls are words filed in the database; no cut-off is given here.

Tests used:
Type in all cases: functional, cell-based
A-375 = test: Induction of morphological changes in human A375 cells assessed as change in shape of cells from spindle to spherical at 1 uM by atomic force microscopy
A549 [1] = test: Induction of apoptosis in human A549 cells at 1 uM by acridine orange-ethidium bromide assay
Outline: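 Cells were treated at 1 µM and then stained with acridine orange-ethidium bromide. Apoptosis was scored by fluorescence microscopy as a colour shift from green to yellow/red.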

A549 [2] = test: Induction of apoptosis in human A549 cells assessed as increase in caspase-2 levels at 1 uM incubated for 12 hrs by spectrofluorometry
A549 [3] = test: Induction of apoptosis in human A549 cells assessed as increase in caspase-8 levels at 1 uM incubated for 12 hrs by spectrofluorometry
A549 [4] = test: Induction of DNA fragmentation in human A549 cells after 4 hrs by agarose gel electrophoresis
A549 [5] = test: Induction of GSH depletion in human A549 cells by fluorimetry

SMILES: COc1cc(C2Oc3cc(-c4cc(=O)c5c(O)cc(O)cc5o4)ccc3OC2/C=C2\C(=O)ON=C2c2ccc(Cl)cc2)ccc1O (stereo unspecified)
- Activity (A-375): Active
- Activity (A549 [1]): Active
- Activity (A549 [2]): Active
- Activity (A549 [3]): inactive
- Activity (A549 [4]): Active
- Activity (A549 [5]): Active
